How the values were obtained:
FRB-FKBP [1] = settings: ref Bierer et al., 1990, cited from earlier work
ΔFRB (S2035I)-FKBP = ΔFRB (S2035I)-FKBP (Homo sapiens, UniProt P42345+P62942, S2035I); assay: Luciferase PCA with mutant S2035I FRB; assay type: cell-based; settings: HEK293T, 100 nM rapamycin for 6 hrs, Δ-N fusions
[2] = ref Inoue et al., 2005; cited from earlier work
EGFR = assay: EGFR-CBG PCA conformation sensing in CHO TetOn cells; assay type: cell-based
Outline: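 CHO TetOn cells in 96-well plates were transfected for 24 h with EGFR-CBG PCA fusion pairs, then serum-starved for 3 h. They were pre-incubated for 20 min untreated, with DMSO vehicle, or with test compound (10 μM). Baseline was imaged every 15 s for 10 min, then 25 nM EGF was added and imaging continued for 20 min. Untreated-well signal was subtracted. Mean of 8 replicate wells.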

FRB-FKBP [3] = target: FRB-FKBP (Homo sapiens, UniProt P42345+P62942); assay: Real-time reversibility of CBG-N + CBG-C PCA; assay type: cell-based
NFκB = assay: NFκB-dependent transcriptional reporter; assay type: cell-based; settings: HEK293T, 2 hours
Outline: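 HEK293T cells in 24-well plates were transfected with an NFκB-driven FLuc reporter (200 ng/well). At 48 h the medium was changed to DMEM imaging medium. After 15 min equilibration a pre-treatment image was taken. Cells then received TNFα (20 ng/ml final) and/or a GSK3β inhibitor (50 μM final) or DMSO vehicle, and were re-imaged after 2 h in a humidified 5% CO2 incubator. Photon flux is reported as mean fold-initial ± S.E.M.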

β-cat/β-TrCP = assay: Two-color PCA switch, green: β-cat/β-TrCP interaction; assay type: cell-based; settings: HEK293T
PCA luciferase = assay: Control: effect on PCA luciferase enzyme activity; settings: data not shown
IκBα/β-TrCP = assay: Two-color PCA switch, red: IκBα/β-TrCP interaction; assay type: cell-based; settings: HEK293T, TNFα 20 ng/ml
IκBα = assay: IκBα-FLuc fusion reporter processing in HepG2 cells; assay type: cell-based; settings: HepG2, TNFα 20 ng/mL
Outline: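 HepG2 cells were transiently transfected with a κB5-driven IκBα-FLuc fusion reporter (wild type or Ser32/Ser36 Ala mutants). After 48 h the medium was replaced with fresh medium containing D-luciferin, and cells were stimulated with TNFα (20 ng/mL) or vehicle. Real-time bioluminescence imaging was run under 5% CO2. Photon flux is reported as fold-initial, fold-untreated, mean ± S.E.M.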

Chain of FRB-FKBP (Homo sapiens, UniProt P42345+P62942) (P42345 2024-2113 limits assumed): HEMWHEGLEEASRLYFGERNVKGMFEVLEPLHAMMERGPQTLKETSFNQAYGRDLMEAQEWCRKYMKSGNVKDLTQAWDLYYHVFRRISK
Chain of FRB-FKBP (Homo sapiens, UniProt P42345+P62942) (P62942 whole entry): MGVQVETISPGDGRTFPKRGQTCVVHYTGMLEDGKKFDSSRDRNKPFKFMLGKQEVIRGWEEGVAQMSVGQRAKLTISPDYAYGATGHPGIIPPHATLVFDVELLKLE
Chain of ΔFRB (S2035I)-FKBP (P42345 2024-2113 S2035I): as the sequence (P42345 2024-2113 limits assumed) above, with S12I counted along it
Chain of ΔFRB (S2035I)-FKBP (P62942 whole entry, the tested form may be a part): as the sequence (P62942 whole entry) above

For `CO[C@H]1C[C@@H]2CC[C@@H](C)[C@@](O)(O2)C(=O)C(=O)N2CCCC[C@H]2C(=O)O[C@H]([C@H](C)C[C@@H]2CC[C@@H](O)[C@H](OC)C2)CC(=O)[C@H](C)/C=C(\C)[C@@H](O)[C@@H](OC)C(=O)[C@H](C)C[C@H](C)/C=C/C=C/C=C/1C` [rapamycin], the Kd (FRB-FKBP [1]; read-out: previously reported Kd) is listed as 0.2 nM, the “induction of PCA signal” value (ΔFRB (S2035I)-FKBP) is listed as “no detectable induction” and the membrane permeability [2] is listed as “somewhat low”.

With “EGF: recombinant mouse EGF ligand inducing EGFR activation (NSYPGCPSSYDGYCLNGGVCMHIESLDSYTCNCVIGYSGDRCQTRDLRWWELR; UniProt P01132 977-1029, looked up)” the “luciferase PCA signal response” value (EGFR; 25 nM recombinant mouse EGF) was “rapid biphasic signal response”.

In the case of `C=CC[C@@H]1/C=C(\C)C[C@H](C)C[C@H](OC)[C@H]2O[C@@](O)(C(=O)C(=O)N3CCCC[C@H]3C(=O)O[C@H](/C(C)=C/[C@@H]3CC[C@@H](O)[C@H](OC)C3)[C@H](C)[C@@H](O)CC1=O)[C@H](C)C[C@@H]2OC` [FK506], the Ki (FRB-FKBP [1]; read-out: previously reported literature Ki) is listed as 0.4 nM, the membrane permeability [2] is listed as “somewhat low” and the “change of bioluminescence after rapamycin pre-treatment” value (FRB-FKBP [3]; HEK293T, CBG-N + CBG-C, rapamycin 10 nM, FK506 10 μM added at […]) is listed as “brisk loss of bioluminescence”.

For `C[C@@H]1C[C@@H]([C@H](O)CC2CC(=O)NC(=O)C2)C(=O)[C@@H](C)C1` [cycloheximide], the “luciferase activity after rapamycin induction” value (FRB-FKBP [3]; cycloheximide 100 μM added to rapamycin-induced cells) was “remained stable for up to 8 hours”.

In the case of `Cn1cc(C2=C(c3ccc(Cl)cc3Cl)C(=O)NC2=O)c2ccccc21` [SB-216763], the “TNFα-stimulated NFκB-dependent transcription (FLuc reporter)” value (NFκB; TNFα 20 ng/ml combined with SB216763 50 μM) is reported as “dramatically attenuated”, the “basal β-cat/β-TrCP interactions (green photon flux)” value (β-cat/β-TrCP; SB-216763 50 μM) is reported as “attenuated” and the “effect on PCA luciferase enzyme activity per se” value (PCA luciferase) is reported as “no effect”. For the same molecule, the “basal and TNFα-induced IκBα/β-TrCP interactions (red photon flux)” value (IκBα/β-TrCP; SB-216763 50 μM) was “inhibited”.

With TNFα the “NFκB-dependent transcription (FLuc reporter)” value (NFκB; TNFα 20 ng/ml alone) was “robust transcriptional stimulation”, the “β-cat/β-TrCP basal green photon flux” value (β-cat/β-TrCP; TNFα 20 ng/ml) was “no substantial change” and the “IκBα-FLuc reporter signal (wild type)” value (IκBα) was “loss of signal”. For the same molecule, the “IκBα/β-TrCP interactions (red photon flux)” value (IκBα/β-TrCP) was “increase in red photon flux”.

In the case of `N#CC(=C(/N)Sc1ccccc1N)/C(C#N)=C(/N)Sc1ccccc1N` [U0126], the “recovery of luciferase PCA activity after EGF” value (EGFR; 10 μM U0126, 25 nM EGF) is reported as “blunted recovery of luciferase PCA activity”.

Source: publication PMC2943495 (Chemistry & biology, 2010)
